For one series, the system named is Enterococcus faecalis. Nature of the series: Antimicrobial activity against vancomycin-resistant Enterococcus […] ATCC 51299 assessed as reduction in microbial growth after 48 hrs by CLSI based broth microdilution method. Type of series: functional. An outline of the steps:
(§1)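 CLSI broth microdilution: strains were grown aerobically overnight on tryptone soy agar at 37°C. A 0.5 McFarland suspension was diluted to ~5 × 10^5 CFU/mL in cation-adjusted Mueller-Hinton broth (E. coli) or tryptone soy broth (enterococci), and agents were serially diluted.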
For orientation: Dilution methods test growth across graded concentrations, often in twofold steps.

The test system of series [1] is Clostridioides difficile. As to the kind of experiment: Antibacterial activity against Clostridioides difficile ATCC 43255 infected in CDI mouse model assessed as survival rate at 50 mg/kg, po for 5 days relative to control. Format: functional. As to conditions: ATCC 43255, po, 120 h, time 5 day.
Series [2] in a line: Selectivity ratio of MIC for antibacterial activity against Bacteroides fragilis HM-709 to antibacterial activity against Clostridioides difficile NR-32904 P30. Type of series: ADME.
Series [3] concerns Clostridioides difficile. As to the kind of experiment: Antimicrobial activity against Clostridioides difficile NR-32883 P2 assessed as reduction in microbial growth after 48 hrs by broth microdilution method. Format: functional. The method in brief:
(§2)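 Broth microdilution: a 0.5 McFarland suspension was diluted in brain heart infusion supplemented (BHIS) broth to ~5 × 10^5 CFU/mL. Agents were serially diluted and plates incubated anaerobically at 37°C for 48 h.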

Series [4] can be described thus: Selectivity ratio of MIC for antibacterial activity against Bacteroides fragilis HM-711 to antibacterial activity against Clostridioides difficile NR-32895 P19. Type of series: ADME.
Series [5] is described as follows: Selectivity ratio of MIC for antibacterial activity against Bacteroides fragilis HM-711 to antibacterial activity against Clostridioides difficile NR-32891 P13. Format: ADME.
The next series deals with Bacteroides fragilis. Nature of the series: Antibacterial activity against Bacteroides fragilis HM-711 assessed as reduction in microbial growth after 48 hrs by broth microdilution method. Format: organism-based. An outline of the steps: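 Gut commensal MICs by broth microdilution: a 0.5 McFarland suspension was diluted to ~5 × 10^5 CFU/mL in BHIS broth (Bacteroides) or MRS broth (Lactobacillus). Agents were serially diluted and incubated 48 h at 37°C. MIC was read by visual inspection of growth.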

Series [6] is described as follows: Selectivity ratio of MIC for antibacterial activity against Bacteroides dorei HM-719 to antibacterial activity against Clostridioides difficile ATCC 43255. Format: ADME.
The subject of series [7] is Clostridioides difficile. As to the kind of experiment: Potency index, ratio of vancomycin MIC to test compound MIC for antibacterial activity against Clostridioides difficile ATCC 43255. Format: functional.
The nature of series [8]: Selectivity ratio of MIC for antibacterial activity against Bacteroides fragilis HM-709 to antibacterial activity against Clostridioides difficile NR-32883 P2. Format: ADME.
For series [9], the system named is Clostridioides difficile. Nature of the series: Potency index, ratio of vancomycin MIC to test compound MIC for antibacterial activity against Clostridioides difficile NR-13432 isolate 6. Format: functional.
For another series, the system named is Enterococcus faecium. As to the kind of experiment: Antimicrobial activity against vancomycin-resistant Enterococcus faecium ATCC 700221 assessed as reduction in microbial growth after 48 hrs by CLSI based broth microdilution method. Format: functional. An outline of the steps: as §1
Series [10] relates to Clostridioides difficile. Nature of the series: Antimicrobial activity against Clostridioides difficile NR-13435 isolate 9 assessed as reduction in microbial growth after 48 hrs by broth microdilution method. Type of series: functional. The method in brief: as §2

Molecules are shown by their SMILES.

With `O=C(Nc1nnc(-c2cc(Cl)cc(Cl)c2)o1)c1ccc(SC(F)(F)F)cc1`, the MIC in the series with Enterococcus faecalis amounted to 0.14 µM; in the series on Clostridioides difficile [3] it was 0.02 µM; in the series with Bacteroides fragilis, 4.6 µM; with Enterococcus faecium it was 0.29 µM; with Clostridioides difficile [10], 0.007 µM. Moreover, in the series with Clostridioides difficile [1], the survival at 50 mg/kg is 66.7%. Besides, the Selectivity ratio in [2], in series [4], in series [5], in series [6] and in [8] was 100 throughout. Besides, the Ratio with Clostridioides difficile [7] and in the series with Clostridioides difficile [9] was 2.5 throughout.

For the origin of these results see ChEMBL document CHEMBL4665831, “Ultrapotent Inhibitor of Clostridioides difficile Growth, Which Suppresses Recurrence In Vivo” (J Med Chem, 2020).
